ChEMBL document CHEMBL4190362, “Synthesis, biological evaluation and quantitative structure-active relationships of 1,3-thiazolidin-4-one derivatives. A promising chemical scaffold endowed with high antifungal potency and low cytotoxicity” (Eur J Med Chem, 2017)

Tests used:
[1] = test system: Candida tropicalis; experiment: Antifungal activity against Candida tropicalis clinical isolates assessed as inhibition of microbial growth incubated for 24 hrs by broth microdilution method; assay type: functional
Outline: (§1)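 Twenty-two clinical Candida isolates (8 C. albicans, 4 C. glabrata, 3 C. tropicalis, 3 C. krusei, 2 C. parapsilosis, 2 C. sake) were identified by colony morphology and biochemistry and subcultured at 35 °C for purity. Compounds were dissolved in DMSO and tested by broth microdilution in Sabouraud dextrose broth per NCCLS/CLSI/EUCAST guidance. Values are geometric mean MIC per species (µg/mL).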

[2] = test system: Escherichia coli; experiment: Antibacterial activity against Escherichia coli assessed as inhibition of microbial growth incubated for 18 to 22 hrs by broth microdilution method; assay type: functional
Outline: (§2)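 Broth microdilution in Mueller-Hinton II broth following NCCLS recommendations; compounds dissolved in DMSO.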

[3] = test system: Candida parapsilosis; experiment: Antifungal activity against Candida parapsilosis clinical isolates assessed as inhibition of microbial growth incubated for 24 hrs by broth microdilution method; assay type: functional; conditions: Lodderomyces parapsilosis; outline: as §1
[4] = test system: Staphylococcus warneri; experiment: Antibacterial activity against Staphylococcus warneri assessed as inhibition of microbial growth incubated for 18 to 22 hrs by broth microdilution method; assay type: functional; outline: as §2
[5] = test system: Candida albicans; experiment: Antifungal activity against Candida albicans clinical isolates assessed as inhibition of microbial growth incubated for 24 hrs by broth microdilution method; assay type: functional; outline: as §1
[6] = test system: Pichia kudriavzevii; experiment: Antifungal activity against Candida krusei clinical isolates assessed as inhibition of microbial growth incubated for 24 hrs by broth microdilution method; assay type: functional; outline: as §1
[7] = test system: [Candida] sake; experiment: Antifungal activity against Candida sake clinical isolates assessed as inhibition of microbial growth incubated for 24 hrs by broth microdilution method; assay type: functional; conditions: Fermentozyma sake; outline: as §1
[8] = test system: Klebsiella oxytoca; experiment: Antibacterial activity against Klebsiella oxytoca assessed as inhibition of microbial growth incubated for 18 to 22 hrs by broth microdilution method; assay type: functional; outline: as §2
[9] = test system: Nakaseomyces glabratus; experiment: Antifungal activity against Candida glabrata clinical isolates assessed as inhibition of microbial growth incubated for 24 hrs by broth microdilution method; assay type: functional; outline: as §1
[10] = test system: Enterococcus faecalis; experiment: Antibacterial activity against Streptococcus faecalis assessed as inhibition of microbial growth incubated for 18 to 22 hrs by broth microdilution method; assay type: functional; outline: as §2
[11] = test system: Staphylococcus aureus; experiment: Antibacterial activity against Staphylococcus aureus assessed as inhibition of microbial growth incubated for 18 to 22 hrs by broth microdilution method; assay type: functional; outline: as §2
[12] = test system: Proteus mirabilis; experiment: Antibacterial activity against Proteus mirabilis assessed as inhibition of microbial growth incubated for 18 to 22 hrs by broth microdilution method; assay type: functional; outline: as §2
[13] = test system: Enterobacter; experiment: Antibacterial activity against Enterobacter spp. assessed as inhibition of microbial growth incubated for 18 to 22 hrs by broth microdilution method; assay type: functional; outline: as §2
[14] = test system: Streptococcus alpha-hemolyticus (Streptococcus sp.); experiment: Antibacterial activity against Streptococcus Streptococcus alpha hemolyticus assessed as inhibition of microbial growth incubated for 18 to 22 hrs by broth microdilution method

Compound	MIC [1] [µg/mL]	MIC [2] [µg/mL]	MIC [3] [µg/mL]	MIC [4] [µg/mL]	MIC [5] [µg/mL]	MIC [6] [µg/mL]	MIC [7] [µg/mL]	MIC [8] [µg/mL]	MIC [9] [µg/mL]	MIC [10] [µg/mL]	MIC [11] [µg/mL]	MIC [12] [µg/mL]	MIC [13] [µg/mL]	MIC [14] [µg/mL]
CC1CCC(=N/N=C2\NC(=O)CS2)CC1 (configuration not stated)	16	≥ 256	16	≥ 256	16	16	16	≥ 256	16	≥ 256	≥ 256	≥ 256	≥ 256	≥ 256
CC(C)(C)C1CCCC/C1=N/N=C1\NC(=O)CS1 (configuration not stated)	8	≥ 256	2	≥ 256	8	2	2	≥ 256	8	≥ 256	≥ 256	≥ 256	≥ 256	≥ 256
C/C(=N/N=C1\NC(=O)CS1)C1CCCCC1	16	≥ 256	16	≥ 256	8	16	16	≥ 256	8	≥ 256	≥ 256	≥ 256	≥ 256	≥ 256
C/C(=N/N=C1\NC(=O)CS1)c1ccccc1	16	≥ 256	16	≥ 256	2	8	16	≥ 256	2	≥ 256	≥ 256	≥ 256	≥ 256	≥ 256
C/C(=N/N=C1\NC(=O)CS1)c1cccc([N+](=O)[O-])c1	2	≥ 256	2	≥ 256	2	4	2	≥ 256	4	≥ 256	≥ 256	≥ 256	≥ 256	≥ 256
C/C(=N/N=C1\NC(=O)CS1)c1ccc(Cl)s1	8	≥ 256	8	≥ 256	8	16	16	≥ 256	8	≥ 256	≥ 256	≥ 256	≥ 256	≥ 256
CC1=C(/C=N\N=C2/NC(=O)CS2)C(C)(C)CC=C1	16	≥ 256	16	≥ 256	2	2	2	≥ 256	2	≥ 256	≥ 256	≥ 256	≥ 256	≥ 256
CC1(C)CCC/C(=N/N=C2\NC(=O)CS2)C1	32	≥ 256	128	≥ 256	2	2	2	≥ 256	2	≥ 256	≥ 256	≥ 256	≥ 256	≥ 256
C/C(=N/N=C1\NC(=O)CS1)c1ccccc1[N+](=O)[O-]	2	≥ 256	2	≥ 256	2	8	2	≥ 256	2	≥ 256	≥ 256	≥ 256	≥ 256	≥ 256
O=C1CSC(NN=C2CCCCCC2)=N1	8	≥ 256	8	≥ 256	8	8	8	≥ 256	8	≥ 256	≥ 256	≥ 256	≥ 256	≥ 256
O=C1CSC(NN=C2CCCCCCC2)=N1	8	≥ 256	32	≥ 256	8	32	32	≥ 256	8	≥ 256	≥ 256	≥ 256	≥ 256	≥ 256

Now from value to compound, other results behind:

MIC [1] [µg/mL]	MIC [2] [µg/mL]	MIC [3] [µg/mL]	MIC [4] [µg/mL]	MIC [5] [µg/mL]	MIC [6] [µg/mL]	MIC [7] [µg/mL]	MIC [8] [µg/mL]	MIC [9] [µg/mL]	MIC [10] [µg/mL]	MIC [11] [µg/mL]	MIC [12] [µg/mL]	MIC [13] [µg/mL]	Compound	MIC [14] [µg/mL]
2	≥ 256	2	≥ 256	2	2	2	≥ 256	2	≥ 256	≥ 256	≥ 256	≥ 256	C/C(=N/N=C1\NC(=O)CS1)c1ccco1	≥ 256
256	≥ 256	256	≥ 256	256	256	256	≥ 256	256	≥ 256	≥ 256	≥ 256	≥ 256	O=C1CS/C(=N/N=C\c2cccs2)N1	≥ 256
4	≥ 256	128	≥ 256	16	16	8	≥ 256	8	≥ 256	≥ 256	≥ 256	≥ 256	O=C1CS/C(=N/N=C\c2ccccc2[N+](=O)[O-])N1	≥ 256
16	≥ 256	4	≥ 256	16	8	8	≥ 256	8	≥ 256	≥ 256	≥ 256	≥ 256	O=C1CS/C(=N/N=C\c2cccc([N+](=O)[O-])c2)N1	≥ 256
4	≥ 256	4	≥ 256	16	8	8	≥ 256	8	≥ 256	≥ 256	≥ 256	≥ 256	O=C1CS/C(=N/N=C\c2ccc([N+](=O)[O-])cc2)N1	≥ 256
8	≥ 256	8	≥ 256	8	16	16	≥ 256	8	≥ 256	≥ 256	≥ 256	≥ 256	C/C(=N/N=C1\NC(=O)CS1)c1ccsc1	≥ 256
4	≥ 256	128	≥ 256	4	16	2	≥ 256	8	≥ 256	≥ 256	≥ 256	≥ 256	O=C1CS/C(=N/N=C\c2ccccc2)N1	≥ 256
